Measurements reported in article PMC2951323 (Nature, 2009).
Bridge positions count the residues as written; N and C are the ends. Square brackets hold non-standard residues; d marks the D form. Ends that are not written are not given here. Peptide text beside a SMILES is read from it. * marks the point of attachment. FITC = O=C1OC2(c3ccc(O)cc3Oc3cc(O)ccc32)c2ccc(NC(=S)*)cc21; S5 = C=CCCC[C@](C)(N)C(=O)O; βAla = NCCC(=O)O

How the values were obtained:
[1] = tested on: constitutively activated NOTCH1; experiment: NOTCH1-dependent dual-luciferase reporter-gene assay; assay type: cell-based; settings: signal normalized to Renilla luciferase control
RAMANK–CSL complex = RAMANK–CSL complex (Homo sapiens, UniProt P46531+Q06330); experiment: Fluorescence polarization binding of FITC–SAHM peptides to RAMANK–CSL
Summary of the method: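 FITC-labelled stapled test peptides titrated against recombinant human RAMANK (NOTCH1 aa 1761–2127) pre-complexed with human CSL (aa 9–435). Both proteins were expressed and purified as previously reported. Buffer was 20 mM Tris pH 8.4, 150 mM NaCl, 1 mM EDTA and 1 mM DTT. Polarization was read at λex 485 nm and λem 525 nm. Data are mean ± s.d., n = 3.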

[2] = assay type: cell-based
[3] = target: pre-formed RAMANK–CSL complex (human, UniProt P46531 1761-2127; Q06330 23-449); experiment: fluorescence polarisation
Chain of pre-formed RAMANK–CSL complex (P46531 1761-2127, chain 1 of 2): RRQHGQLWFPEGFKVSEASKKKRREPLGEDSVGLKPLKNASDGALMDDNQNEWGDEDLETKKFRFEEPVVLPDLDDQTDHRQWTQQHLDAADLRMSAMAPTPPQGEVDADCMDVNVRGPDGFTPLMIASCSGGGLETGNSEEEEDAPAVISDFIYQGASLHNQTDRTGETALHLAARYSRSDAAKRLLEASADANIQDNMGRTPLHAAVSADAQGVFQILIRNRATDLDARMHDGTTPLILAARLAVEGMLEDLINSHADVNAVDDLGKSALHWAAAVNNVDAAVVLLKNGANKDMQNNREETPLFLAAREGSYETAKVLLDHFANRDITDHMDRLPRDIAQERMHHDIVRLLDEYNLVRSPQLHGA
Chain of pre-formed RAMANK–CSL complex (Q06330 23-449, chain 2 of 2): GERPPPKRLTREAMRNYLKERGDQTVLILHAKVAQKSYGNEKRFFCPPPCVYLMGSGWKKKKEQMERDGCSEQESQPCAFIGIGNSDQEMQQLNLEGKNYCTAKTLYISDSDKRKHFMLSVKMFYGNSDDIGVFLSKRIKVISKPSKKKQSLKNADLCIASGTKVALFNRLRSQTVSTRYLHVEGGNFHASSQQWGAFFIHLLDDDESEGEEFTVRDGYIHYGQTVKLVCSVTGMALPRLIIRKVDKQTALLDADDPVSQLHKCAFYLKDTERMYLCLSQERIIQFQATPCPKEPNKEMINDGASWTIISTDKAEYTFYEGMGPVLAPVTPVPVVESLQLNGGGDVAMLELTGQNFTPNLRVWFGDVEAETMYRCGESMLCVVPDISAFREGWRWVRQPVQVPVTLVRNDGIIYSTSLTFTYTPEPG

## C[C@H](NC(=O)Cc1cc(F)cc(F)c1)C(=O)N[C@H](C(=O)OC(C)(C)C)c1ccccc1 [DAPT]
[1]
  repression of luciferase activity: near complete repression

## CC[C@H](C)[C@H](NC(=O)[C@H](CCCNC(=N)N)NC(=O)[C@H](CCCNC(=N)N)NC(=O)[C@H](CCCNC(=N)N)NC(=O)[C@H](CC(C)C)NC(=O)[C@H](CCCNC(=N)N)NC(=O)[C@H](CCC(=O)O)NC(=O)CCNC(=S)Nc1ccc2c(c1)C(=O)OC21c2ccc(O)cc2Oc2cc(O)ccc21)C(=O)N[C@@]1(C)CCCC=CCCC[C@@](C)(C(=O)N[C@@H](Cc2c[nH]cn2)C(=O)N[C@@H](Cc2c[nH]cn2)C(=O)N[C@@H](CO)C(=O)N[C@H](C(N)=O)[C@@H](C)O)NC(=O)[C@H](CCCNC(=N)N)NC(=O)[C@H](CS)NC(=O)[C@H](CC(C)C)NC1=O [FITC–SAHM1] ({FITC-βAla}-ERLRRRI[S5]LCR[S5]HHST-NH2; staple 8-12; N-terminus assumed)
RAMANK–CSL complex
  Kd: 0.12 ± 0.02 µM
[2]; FITC-labelled peptide
  intracellular distribution: distributed throughout the cytoplasm and nucleus
[2]; FITC-labelled peptide, 4 °C vs 37 °C
  uptake at 4 °C relative to 37 °C: diminished
[2]; FITC-labelled peptides, quantitative epifluorescence microscopy
  cellular uptake (cell penetration): robust and roughly equivalent cellular uptake

## FITC–MAML1(21–36): FITC-labelled unmodified MAML1(21–36) peptide ({FITC}-ERLRRRIELCRRHHST; UniProt Q92585 21-36, looked up, fragment)
RAMANK–CSL complex; fluorescence polarization, same buffer
  binding affinity for RAMANK–CSL compared with FITC–SAHM1 (in words): markedly diminished affinity

B1: dnMAML1 (dominant-negative fragment of MAML1, amino acids 13–74) (domain or fragment, human, UniProt Q92585 13-74, looked up)
chain: LPRHSAVMERLRRRIELCRRHHSTCEARYEAVSPERLELERQHTFALHQRCIQAKAKRAGKH
[3]
  IC50: 3.9 µM
